Measured values: article PMC8725320 (Biochimica et biophysica acta. Bioenergetics, 2021)
“And” between values parts separate entries of the source, which are not always exact repeats. Equal entries are not always repeated. Where two headings read alike, the source gives them in different places. Values belong to the compound of their own block, whether it stands above or below them.

Legend:
[1] = test system: Oxidative Phosphorylation; format: biochemical, mouse
Method in brief: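 Mouse liver, kidney, heart and skeletal muscle mitochondria were isolated and diluted in mannitol–sucrose buffer. Run at 25°C in KCl/MOPS medium at pH 7.0 with 5 mM MgCl2, 10 mM phosphate, 20 μM AP5A, luciferin and luciferase. Eight ADP levels from 0 to 125 μM; start with 10 mM glutamate + 10 mM succinate. Luminescence read each minute for 7–10 min against ATP standards; at least duplicate. ADP3− computed from ΣADP.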

Creatine Kinase = format: biochemical, mouse; conditions: 10 mM phosphocreatine, 20 μM AP5A, mean
Method in brief: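 Creatine kinase pathway in isolated mouse tissue mitochondria. Started by adding 10 mM phosphocreatine, with 20 μM AP5A to block AK. Run at 25°C in pH 7.0 medium with 100 mM KCl, 50 mM MOPS, 5 mM MgCl2, 10 mM phosphate, D-luciferin and luciferase. ADP at eight concentrations from 0 to 125 μM. Luminescence read each minute over 7–10 min against ATP standard curves; at least duplicate.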

[2] = test system: Oxidative Phosphorylation; experiment: Polarography; format: biochemical; conditions: mouse skeletal muscle mitochondria, five preparations, creatine kinase clamp, 5 mM ATP, 37°C
Method in brief: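 Mouse skeletal muscle mitochondria from five preparations, resuspended in mannitol-sucrose buffer, oxidised 10 mM glutamate + 10 mM succinate at 37°C. O2 consumption was recorded continuously. Steady-state ADP was clamped over a range by varying the phosphocreatine/creatine ratio, with 5 mM ATP and saturating creatine kinase. K0.5 was expressed as total ADP and as ADP3−.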

Adenylate Kinase = Adenylate Kinase (Mus musculus, UniProt Q9WTP6); format: biochemical
[3] = test system: Oxidative Phosphorylation; format: biochemical; conditions: human skeletal muscle mitochondria, glutamate + succinate, 20 μM AP5A, mean
Method in brief: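 Isolated human skeletal muscle mitochondria, diluted in mannitol–sucrose buffer. Firefly luciferase ATP-accumulation assay at 25°C in KCl/MOPS medium at pH 7.0 with 5 mM MgCl2, 10 mM phosphate, glucose, EGTA, DTT and 0.2 g% BSA, plus 20 μM AP5A. ADP at eight levels from 0 to 125 μM (ΣADP). Started with 10 mM glutamate + 10 mM succinate. RLU read per minute over 7–10 min; at least duplicate.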

[4] = biological target: adenine nucleotide translocase (ANT); conditions: read-out: ANT-ADP dissociation constant, KdADP^3−; free ion ADP^3−; cited from earlier work
[5] = test system: Oxidative Phosphorylation; conditions: cited from earlier work
[6] = biological target: adenine nucleotide translocase (ANT); experiment: Carboxyatractyloside titration of OxPhos with Easson-Stedman analysis; format: biochemical; conditions: read-out: CAT-ANT Kd; human skeletal muscle mitochondria; Easson-Stedman equation; low [ADP] 6.25 and/or 12.5 μM; n=27
Method in brief: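 Human skeletal muscle mitochondria, oxidising glutamate + succinate, were mixed with reaction mix containing 20 μM AP5A, one ADP level (6.25, 12.5 or 25 μM) and one of eight CAT levels (0–5.0 nM). After 5 min for binding, substrate was added to start the reaction. ATP output was followed by luciferase light at 25°C, at least in duplicate. The Easson-Steadman equation gave Kd and ANT concentration.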

[7] = mouse heart mitochondria, glutamate + succinate, 20 μM AP5A, mean
[8] = mouse kidney mitochondria, glutamate + succinate, 20 μM AP5A, mean
[9] = mouse liver mitochondria, glutamate + succinate, 20 μM AP5A, mean
[10] = mouse skeletal muscle mitochondria, glutamate + succinate, 20 μM AP5A, mean
[11] = mouse skeletal muscle mitochondria
[12] = mouse heart mitochondria, no AP5A, mean
[13] = mouse kidney mitochondria, no AP5A, mean
[14] = mouse skeletal muscle mitochondria, no AP5A, mean

Compound: Nc1ncnc2c1ncn2[C@@H]1O[C@H](COP(=O)(O)OP(=O)(O)O)[C@@H](O)[C@H]1O [ADP]
K0.5ADP^3− for OxPhos, heart ([1]; mouse heart mitochondria, free ion ADP^3− calculated from ΣADP): 1.9 μM and ~ 1.9 μM
Vmax, Oxidative Phosphorylation, Heart [1, 7]: 242.4 nmol ATP min^−1 mg^−1
nH (Hill exponent), Oxidative Phosphorylation, Heart [1, 7]: 1.35
K0.5ADP^3− for OxPhos, kidney ([1]; mouse kidney mitochondria, free ion ADP^3− calculated from ΣADP): 1.9 μM and ~ 1.9 μM
Vmax, Oxidative Phosphorylation, Kidney [1, 8]: 109.9 nmol ATP min^−1 mg^−1
nH (Hill exponent), Oxidative Phosphorylation, Kidney [1, 8]: 1.45
K0.5ADP, Oxidative Phosphorylation, Liver ([1]; mouse liver mitochondria, glutamate + succinate 10 mM + 10 mM, 20 μM AP5A, 25°C, pH 7.0, ΣADP, mean): 22.3 µM
Vmax, Oxidative Phosphorylation, Liver [1, 9]: 59.9 nmol ATP min^−1 mg^−1
nH (Hill exponent), Oxidative Phosphorylation, Liver [1, 9]: 1.33
K0.5ADP^3−, Luciferase ([1]; mouse skeletal muscle mitochondria, same five preparations, 25°C, free ion ADP^3−): 1.9 ± 0.1 μM and 1.9 ^* μM
K0.5ADP (ΣADP), Luciferase ([1]; mouse skeletal muscle mitochondria, same five preparations, 25°C, glutamate + succinate): 11.9 ± 0.6 µM and 11.9 µM
K0.5ADP^3− for OxPhos, skeletal muscle ([1]; mouse skeletal muscle mitochondria, free ion ADP^3− calculated from ΣADP): 1.9 μM and ~ 1.9 μM
K0.5ADP, Oxidative Phosphorylation, Muscle ([1]; mouse skeletal muscle mitochondria, glutamate + succinate, 20 μM AP5A, 25°C, pH 7.0, ΣADP, mean): 11.9 µM
Vmax, Oxidative Phosphorylation, Muscle [1, 10]: 553.5 nmol ATP min^−1 mg^−1
nH (Hill exponent), Oxidative Phosphorylation, Muscle [1, 10]: 1.19
K0.5ADP, Creatine Kinase, Heart (Creatine Kinase; mouse heart mitochondria, 25°C, pH 7.0): 24.4 µM
Vmax, Creatine Kinase, Heart (Creatine Kinase; mouse heart mitochondria): 273.9 nmol ATP min^−1 mg^−1
nH (Hill exponent), Creatine Kinase, Heart (Creatine Kinase; mouse heart mitochondria): 1.00
K0.5ADP, Creatine Kinase, Kidney (Creatine Kinase; mouse kidney mitochondria, 25°C, pH 7.0): 37.8 µM
Vmax, Creatine Kinase, Kidney (Creatine Kinase; mouse kidney mitochondria): 28.7 nmol ATP min^−1 mg^−1
nH (Hill exponent), Creatine Kinase, Kidney (Creatine Kinase; mouse kidney mitochondria): 1.00
K0.5ADP, Creatine Kinase, Muscle (Creatine Kinase; mouse skeletal muscle mitochondria, 25°C, pH 7.0): 36.3 µM
Vmax, Creatine Kinase, Muscle (Creatine Kinase; [11]): 944.2 nmol ATP min^−1 mg^−1
nH (Hill exponent), Creatine Kinase, Muscle (Creatine Kinase; [11]): 1.07
K0.5ADP^3−, Polarography ([2]; free ion ADP^3−): 4.4 ± 0.4 µM and 4.4 µM
K0.5ADP (ΣADP), Polarography ([2]; glutamate + succinate): 13.1 ± 1.3 µM and 13.1 µM
K0.5ADP, Adenylate Kinase, Heart (Adenylate Kinase; mouse heart mitochondria, no AP5A, 25°C, pH 7.0, mean): 54.9 µM
Vmax, Adenylate Kinase, Heart (Adenylate Kinase; [12]): 30.2 nmol ATP min^−1 mg^−1
nH (Hill exponent), Adenylate Kinase, Heart (Adenylate Kinase; [12]): 1.85
K0.5ADP, Adenylate Kinase, Kidney (Adenylate Kinase; mouse kidney mitochondria, no AP5A, 25°C, pH 7.0, mean): 64.3 µM
Vmax, Adenylate Kinase, Kidney (Adenylate Kinase; [13]): 102.3 nmol ATP min^−1 mg^−1
nH (Hill exponent), Adenylate Kinase, Kidney (Adenylate Kinase; [13]): 1.74
K0.5ADP, Adenylate Kinase, Liver (Adenylate Kinase; mouse liver mitochondria, no AP5A, 25°C, pH 7.0, mean): 84.0 µM
nH (Hill exponent), Adenylate Kinase, Liver (Adenylate Kinase; mouse liver mitochondria, no AP5A, mean): 1.53
K0.5ADP, Adenylate Kinase, Muscle (Adenylate Kinase; mouse skeletal muscle mitochondria, no AP5A, 25°C, pH 7.0, mean): 78.0 µM
Vmax, Adenylate Kinase, Muscle (Adenylate Kinase; [14]): 25.7 nmol ATP min^−1 mg^−1
nH (Hill exponent), Adenylate Kinase, Muscle (Adenylate Kinase; [14]): 1.68
Vmax [3]: 251.9 nmol/min/mg
nH [3]: 1.16
K0.5ADP ([3]; ΣADP): 11.1 ± 0.8 µM and 11.1 µM
Kd [4]: ~4000 nM
Hill exponent, nH, in vivo ([5]; in vivo OxPhos vs [ADP], sigmoidal relationship): ~2.0
OxPhos K0.5ADP in vivo ([5]; intact contracting mammalian skeletal muscle, 31P-MRS): 20 to 40 µM

AK activity in the presence of AP5A (Adenylate Kinase; AP5A present at 20 μM, Figure S-8a, S-8b): not detectable
Compound: Nc1ncnc2c1ncn2[C@@H]1O[C@H](COP(=O)(O)OP(=O)(O)OP(=O)(O)OP(=O)(O)OP(=O)(O)OC[C@H]2O[C@@H](n3cnc4c(N)ncnc43)[C@H](O)[C@@H]2O)[C@@H](O)[C@H]1O [AP5A, diadenosine pentaphosphate, reference compound]

Compound: C=C1[C@@H]2CC[C@H]3[C@]4(C)C[C@H](O[C@@H]5O[C@H](CO)[C@@H](OS(=O)(=O)O)[C@H](OS(=O)(=O)O)[C@H]5OC(=O)CC(C)C)CC(C(=O)O)(C(=O)O)[C@H]4CC[C@]3(C2)[C@H]1O [CAT, Carboxyatractyloside]
Kd [6]: 0.048 ± 0.002 nM
